Assay results as given in publication PMC3087843 (Nature structural & molecular biology, 2011).

Target: T1, human ERAP1 (Homo sapiens, UniProt Q9NZ08, G346D/G514D/K528R/Q730E)
Test: Peptide trimming assay
Type: biochemical
Conditions: 150 μM peptide, 3.5 μg ml^–1 ERAP1, 37°C, 50 mM Tris-HCl pH 7.8, 0.25 g L^–1 BSA, C18 RP-HPLC (Fig. 4a)
Outline: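 Human ERAP1 (allelic variant) was baculovirus-expressed, Ni-NTA purified and treated with carboxypeptidase A at room temperature in PBS. Substrates were HPLC-purified synthetic peptides with mass confirmed by MS. Reactions were stopped with 0.6% (v/v) TFA, and the supernatant was run on C18 RP-HPLC with an acetonitrile gradient in 0.03% (v/v) TFA. Percent substrate cleaved was taken from integrated peak areas.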

T1 sequence (Q9NZ08 whole entry G346D/G514D/K528R/Q730E): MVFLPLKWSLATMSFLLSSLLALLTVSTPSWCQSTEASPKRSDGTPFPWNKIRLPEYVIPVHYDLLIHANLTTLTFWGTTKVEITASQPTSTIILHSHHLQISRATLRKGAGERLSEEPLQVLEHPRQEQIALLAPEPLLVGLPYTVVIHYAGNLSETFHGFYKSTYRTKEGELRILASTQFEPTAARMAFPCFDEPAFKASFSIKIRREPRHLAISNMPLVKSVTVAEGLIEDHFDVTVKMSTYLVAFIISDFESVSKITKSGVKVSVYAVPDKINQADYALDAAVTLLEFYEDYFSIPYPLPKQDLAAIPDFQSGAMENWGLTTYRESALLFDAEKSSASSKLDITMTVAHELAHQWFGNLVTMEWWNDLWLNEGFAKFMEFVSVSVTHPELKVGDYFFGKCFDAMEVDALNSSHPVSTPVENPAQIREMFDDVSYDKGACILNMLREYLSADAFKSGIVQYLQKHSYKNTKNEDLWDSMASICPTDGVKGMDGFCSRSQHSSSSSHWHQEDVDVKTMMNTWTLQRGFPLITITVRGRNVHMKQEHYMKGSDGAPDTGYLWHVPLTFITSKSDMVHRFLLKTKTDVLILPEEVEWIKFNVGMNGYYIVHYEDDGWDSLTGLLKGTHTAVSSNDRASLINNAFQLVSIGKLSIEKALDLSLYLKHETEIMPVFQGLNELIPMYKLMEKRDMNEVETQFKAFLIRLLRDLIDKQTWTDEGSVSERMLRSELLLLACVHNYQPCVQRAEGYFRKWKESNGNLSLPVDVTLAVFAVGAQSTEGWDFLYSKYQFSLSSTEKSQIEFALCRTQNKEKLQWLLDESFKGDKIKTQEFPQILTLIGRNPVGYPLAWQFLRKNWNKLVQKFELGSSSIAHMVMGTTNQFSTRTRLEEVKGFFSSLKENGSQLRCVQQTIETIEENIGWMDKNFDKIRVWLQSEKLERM

| Substance | ERAP1 processing of SIINFEKL length variants |
| --- | --- |
| FEKL | not long enough to be processed efficiently |
| SIINFEKL [reference compound] | not long enough to be processed efficiently |
| INFEKL | not processed appreciably |
| QLESIINFEKL | processed efficiently |

Target: T1, human ERAP1
Test: Activation of L-AMC hydrolysis by ERAP1 in the presence of peptides
Type: biochemical
Conditions: 100 μM L-AMC, 0–70 μM peptide, 0.87 μg ml^–1 ERAP1, 37°C (Fig. 6c,d)

| Substance | Activation of ERAP1 hydrolysis of L-AMC by increasing peptide concentrations |
| --- | --- |
| LVAFKARAF [L-peptide] | activated |
| R(N-Me)VAEAAFAE | did not activate |
| L(N-Me)VAFKARAF [L^Me] | activated |
